{"source": "ChEMBL document CHEMBL3272083", "about": "“Antiinflammatory and analgesic diastereoisomeric derivatives of indan-5-acetic acid” (J Med Chem, 1978)", "key": {"Rattus norvegicus [1]": {"test_system": "Rattus norvegicus", "assay": "Analgesic activity in po dosed rat assessed as inhibition of phenylbenzoquinone-induced writhing administered in 1% w/v arabic gum", "format": "functional", "procedure,_shortened": "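Oral dosing in 1% w/v arabic gum vehicle. Read-out was antagonism of writhing produced by phenylbenzoquinone. ED50 with 95% confidence limits was calculated by Bliss's method.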"}, "[2]": {"assay": "(§1) Gastrointestinal toxicity in po dosed rat assessed as ulcerogenic activity after 6 hrs administered in 1% w/v arabic gum", "format": "organism-based", "conditions": "in vivo, read-out: UD50", "procedure,_shortened": "(§2)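 Fasted rats dosed orally, compound suspended in 1% w/v arabic gum. Stomachs examined 6 h after dosing; gastric ulcer intensity graded on a 0–3 scale. The 50% ulcerogenic dose (UD50) was read graphically.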"}, "Rattus norvegicus [3]": {"test_system": "Rattus norvegicus", "assay": "Antiinflammatory activity in po dosed rat assessed as inhibition of carrageenan-induced edema administered in 1% w/v arabic gum", "format": "functional", "procedure,_shortened": "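Given orally in 1% w/v arabic gum vehicle. Read-out was carrageenan-induced edema. ED50 and 95% confidence limits were derived by Bliss's method.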"}, "Rattus norvegicus [4]": {"test_system": "Rattus norvegicus", "assay": "as §1", "format": "organism-based", "conditions": "in vivo, 6 h", "procedure,_shortened": "as §2"}, "[5]": {"conditions": "Rattus norvegicus, po, read-out: ED50"}}}
{"compound": "CC(C)C1Cc2ccc(CC(=O)O)cc2C1", "note": "(racemic)", "values": [{"measurement": "ED50", "setting": "Rattus norvegicus [1]; [5]", "result": 57, "unit": "mg/kg"}, {"measurement": "TD50 at 6 h", "setting": "[2]", "result": 335, "unit": "mg/kg"}, {"measurement": "ED50", "setting": "Rattus norvegicus [3]; [5]", "result": 155, "unit": "mg/kg"}]}
{"compound": "CC1Cc2ccc(CC(=O)O)cc2C1", "note": "(racemic)", "values": [{"measurement": "ED50", "setting": "Rattus norvegicus [1]; [5]", "result": 175, "unit": "mg/kg"}]}
{"compound": "CCC1Cc2ccc(CC(=O)O)cc2C1", "note": "(racemic)", "values": [{"measurement": "ED50", "setting": "Rattus norvegicus [1]; [5]", "result": 104, "unit": "mg/kg"}, {"measurement": "TD50 at 6 h", "setting": "[2]", "result": 125, "unit": "mg/kg"}, {"measurement": "ED50", "setting": "Rattus norvegicus [3]; [5]", "result": "> 256", "unit": "mg/kg"}]}
{"compound": "CCC1Cc2ccc(C(C)C(=O)O)cc2C1", "note": "(racemic)", "values": [{"measurement": "ED50", "setting": "Rattus norvegicus [1]; [5]", "result": 6, "unit": "mg/kg"}, {"measurement": "TD50 at 6 h", "setting": "[2]", "result": 65, "unit": "mg/kg"}, {"measurement": "ED50", "setting": "Rattus norvegicus [3]; [5]", "result": 36, "unit": "mg/kg"}]}
{"compound": "CC(C(=O)O)c1ccc2c(c1)CC(C(C)C)C2", "note": "(racemic) [ISOPROFEN]", "values": [{"measurement": "ED50", "setting": "Rattus norvegicus [1]; [5]", "result": 9, "unit": "mg/kg"}, {"measurement": "TD50 at 6 h", "setting": "[2]", "result": 62, "unit": "mg/kg"}, {"measurement": "ED50", "setting": "Rattus norvegicus [3]; [5]", "result": 29, "unit": "mg/kg"}]}
{"compound": "CC(C(=O)O)c1ccc2c(c1)CC(C(C)C)C2", "note": "(single isomer, unassigned; (+)) [ISOPROFEN]", "values": [{"measurement": "ED50", "setting": "Rattus norvegicus [1]", "result": 10, "unit": "mg/kg"}, {"measurement": "UD50", "setting": "Rattus norvegicus [4]", "result": 46, "unit": "mg/kg"}, {"measurement": "ED50", "setting": "Rattus norvegicus [3]", "result": 24, "unit": "mg/kg"}]}
{"compound": "CC(C)Cc1ccc(C(C)C(=O)O)cc1", "note": "(centres undefined) [IBUPROFEN]", "values": [{"measurement": "ED50", "setting": "Rattus norvegicus [1]; [5]", "result": 17, "unit": "mg/kg"}, {"measurement": "TD50 at 6 h", "setting": "[2]", "result": 40, "unit": "mg/kg"}, {"measurement": "ED50", "setting": "Rattus norvegicus [3]; [5]", "result": 44, "unit": "mg/kg"}]}
{"compound": "CC(C(=O)O)c1ccc2c(c1)CC(C(C)C)C2", "note": "(single isomer, unassigned; (-)) [ISOPROFEN]", "values": [{"measurement": "ED50", "setting": "Rattus norvegicus [1]", "result": 17, "unit": "mg/kg"}, {"measurement": "UD50", "setting": "Rattus norvegicus [4]", "result": 87, "unit": "mg/kg"}, {"measurement": "ED50", "setting": "Rattus norvegicus [3]", "result": 32, "unit": "mg/kg"}]}
{"compound": "CC(C)[C@@H]1Cc2ccc([C@H](C)C(=O)O)cc2C1", "values": [{"measurement": "ED50", "setting": "Rattus norvegicus [1]; [5]", "result": 9, "unit": "mg/kg"}]}
{"compound": "CC1Cc2ccc(C(C)C(=O)[O-])cc2C1.[Na+]", "note": "(racemic)", "values": [{"measurement": "ED50", "setting": "Rattus norvegicus [1]; [5]", "result": 24, "unit": "mg/kg"}]}
